From ChEMBL document CHEMBL4665752, “Synthesis and Antifungal Activity of Chromones and Benzoxepines from the Leaves of Ptaeroxylon obliquum” (2020)
In brackets after ≈: the same amount, converted by molar mass.

Experiments:
Format in all cases: functional
Candida albicans [1] = assay: Antifungal activity against Candida albicans ATCC 10231 after 24 hrs by microdilution assay
In short: (§1)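 Broth microdilution in triplicate; compounds in DMSO, serially diluted in sterile distilled water, final 25 to 0.2 μg/mL; fungi kept on Sabouraud dextrose agar, inocula diluted in Sabouraud dextrose broth. p-Iodonitrotetrazolium violet (0.2 mg/mL stock) added as growth indicator; incubation 35 °C, 100% relative humidity. MIC = lowest concentration inhibiting growth, read at 24 and 48 h. Amphotericin B positive, DMSO negative control.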

Cryptococcus neoformans [2] = assay: Antifungal activity against Cryptococcus neoformans after 24 hrs by microdilution assay; in short: as §1
Cryptococcus neoformans [3] = assay: Antifungal activity against Cryptococcus neoformans after 48 hrs by microdilution assay; in short: as §1
Candida albicans [4] = assay: Antifungal activity against Candida albicans ATCC 10231 after 48 hrs by microdilution assay; in short: as §1

Row | SMILES | MIC (Candida albicans [1]) | MIC (Cryptococcus neoformans [2]) | MIC (Cryptococcus neoformans [3]) | MIC (Candida albicans [4])
1 | Cc1cc(=O)c2c(O)cc3c(c2o1)CC=C(CO)CO3 | 11.4 µM (≈ 3.13 µg/mL) | 5.7 µM (≈ 1.56 µg/mL) | 5.7 µM (≈ 1.56 µg/mL) | 11.4 µM (≈ 3.13 µg/mL)
2 | C=CCc1c2c(c(O)c3c(=O)cc(C)oc13)C=CC(C)(C)O2 | 41.9 µM (≈ 12.5 µg/mL) | 10.5 µM (≈ 3.13 µg/mL) | 10.5 µM (≈ 3.13 µg/mL) | 83.8 µM (≈ 25 µg/mL)
3 | COc1cc2c(c(OC)c1C(C)=O)CC=C(CO)CO2 | 11.2 µM (≈ 3.12 µg/mL) | 11.2 µM (≈ 3.12 µg/mL) | 11.2 µM (≈ 3.12 µg/mL) | 22.5 µM (≈ 6.26 µg/mL)
4 | C=CCc1c(O)cc(O)c2c(=O)cc(C)oc12 | 13.5 µM (≈ 3.14 µg/mL) | 13.5 µM (≈ 3.14 µg/mL) | 13.5 µM (≈ 3.14 µg/mL) | 13.5 µM (≈ 3.14 µg/mL)
5 | Cc1cc(=O)c2c(O)cc(O)cc2o1 [NOREUGENIN] | 16.3 µM (≈ 3.13 µg/mL) | 16.3 µM (≈ 3.13 µg/mL) | 16.3 µM (≈ 3.13 µg/mL) | 16.3 µM (≈ 3.13 µg/mL)
6 | Cc1cc(=O)c2c(O)c3c(cc2o1)OCC(CO)=CC3 | 11.4 µM (≈ 3.13 µg/mL) | 5.7 µM (≈ 1.56 µg/mL) | 5.7 µM (≈ 1.56 µg/mL) | 11.4 µM (≈ 3.13 µg/mL)
7 | CC(=O)OCC1=CCc2c(cc(O)c3c(=O)cc(C)oc23)OC1 | 9.9 µM (≈ 3.13 µg/mL) | 9.9 µM (≈ 3.13 µg/mL) | 9.9 µM (≈ 3.13 µg/mL) | 9.9 µM (≈ 3.13 µg/mL)
8 | CC(=O)OCC1=CCc2c(cc3oc(C)cc(=O)c3c2O)OC1 | 19.8 µM (≈ 6.26 µg/mL) | 4.9 µM (≈ 1.55 µg/mL) | 4.9 µM (≈ 1.55 µg/mL) | 19.8 µM (≈ 6.26 µg/mL)
9 | C=CCc1c2c(c(O)c(C(C)=O)c1OC)C=CC(C)(C)O2 | 86.7 µM (≈ 25 µg/mL) | 21.7 µM (≈ 6.26 µg/mL) | 43.3 µM (≈ 12.5 µg/mL) | 86.7 µM (≈ 25 µg/mL)
10 | C[C@@H]1[C@H](O)[C@@H](C)/C=C/C=C/C=C/C=C/C=C/C=C/C=C/[C@H](O[C@@H]2O[C@H](C)[C@@H](O)[C@H](N)[C@@H]2O)C[C@@H]2O[C@](O)(C[C@@H](O)C[C@@H](O)[C@H](O)CC[C@@H](O)C[C@@H](O)CC(=O)O[C@H]1C)C[C@H](O)[C@H]2C(=O)O [AMPHOTERICIN B] | 0.42 µM (≈ 0.388 µg/mL) | 0.42 µM (≈ 0.388 µg/mL) | 0.42 µM (≈ 0.388 µg/mL) | 0.84 µM (≈ 0.776 µg/mL)
